This note sets out measurements from ChEMBL document CHEMBL5329165, “Design, synthesis and biological evaluation of phenanthridine amide and 1,2,3-triazole analogues against Mycobacterium tuberculosis” (RSC Med Chem, 2023).

Series [1] deals with Mycobacterium tuberculosis. Put plainly: Antibacterial activity against Mycobacterium tuberculosis H37Rv ATCC 27294 by microplate alamar blue assay. It counts as functional. The method, boiled down: (§1)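 H37Rv (ATCC 27294) in 7H12 broth (7H9 with casitone, BSA, catalase, palmitic acid). Compounds from DMSO in twofold serial dilution; final inoculum 3 to 5 X10⁵ cells/mL; 7 days at 37°C. Resazurin plus Tween 80 added, 18–24 h more at 37°C. Fluorescence read at 530 nm excitation/590 nm emission. MIC is the lowest concentration giving 90% fluorescence reduction versus untreated bacteria.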

The subject of series [2] is Mycobacterium tuberculosis. Description: Antimycobacterial activity against replicating Mycobacterium tuberculosis H37Rv ATCC 27294 incubated for 7 days by microplate alamar blue assay. Conditions: H37Rv ATCC 27294, 168 h, time 7 day. It counts as functional. The method, boiled down:
as §1
On the technique in general: Alamar Blue is a resazurin reagent that responds to reducing activity.

Series [3] concerns Mycobacterium tuberculosis. Description: Antimycobacterial activity against non-replicating Mycobacterium tuberculosis H37Rv ATCC 27294 incubated for 10 days under anaerobic condition followed by treatment under aerobic condition and measured on day 11 by luminescence based low oxygen recovery assay. Type of series: functional. The note with it: H37Rv ATCC 27294, 264 h, time 11 day. The method, boiled down:
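Low-oxygen recovery assay with H37Rv carrying autoluminescent LuxABCDE plasmid, adapted to low oxygen. Cells in 7H12 broth, sonicated 15 s, inoculum 5 x 10⁵ to 2 x 10⁶ CFU/mL, with twofold compound dilutions. Anaerobic (<0.16% O₂; 10% H₂, 5% CO₂, N₂) at 37°C for 10 days, then 28 h aerobic recovery (5% CO₂ air). Luminescence read day 11; MIC at 90% signal reduction versus untreated controls.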

A short description of series [4]: Cytotoxicity against human HepG2 cells assessed as reduction in cell viability by alamar blue assay. It counts as toxicity, cell-based. The method, boiled down: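 HepG2 cells grown in Glutamax DMEM with 10% (v/v) FBS and antibiotics, seeded in 96-well plates at 37°C, 5% CO₂. Viability measured by Alamar Blue staining per manufacturer's protocol; CC₅₀ derived.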

Series [5] deals with Mycobacterium tuberculosis. Description: Antibacterial activity against Mycobacterium tuberculosis H37Rv. Type of series: functional. Summed up: as §1
The subject of series [6] is Mycobacterium tuberculosis. Description: Antibacterial activity against Mycobacterium tuberculosis H37Rv incubated for 7 days by alamar blue reagent based fluorescence plate reader analysis. Type of series: functional. The note with it: 168 h, time 7 day. Summed up: as §1
In series [7] the test system is Mycobacterium tuberculosis. Description: Antimycobacterial activity against Mycobacterium tuberculosis H37Ra by microplate alamar blue assay. Type of series: functional.

Each structure is given as a SMILES string. Converted amounts (≈) assume the structure as drawn. Where only a bound is given, the exact number is not on record here.

As to `O=C(NCc1ccc(N2CCC(Cl)CC2)cc1)c1cc([N+](=O)[O-])cc([N+](=O)[O-])c1`, inhibition of growth in series [1] (MIC) required 0.038 µM (≈ 0.0159 µg/mL).

Take `CCc1nc2ccc(C)cn2c1C(=O)NCCOc1ccc(N2CCC(=NOC)CC2)cc1`: the minimum inhibitory concentration (MIC) in series [1] is less than 0.035 µM.

For the compound `Cc1nc2c3ccccc3c3ccccc3n2c1C(=O)NCc1cn(-c2ccc(Cl)c(Cl)c2[N+](=O)[O-])nn1`, the MIC in series [2] and in series [3] was greater than 183 µM in each case.

As for `Cc1nc2c3ccccc3c3ccccc3n2c1C(=O)NCc1cn(-c2ccccc2Cl)nn1`, the MIC in series [2] and in series [3] was greater than 214 µM throughout.

For `C#CCNC(=O)c1c(C)nc2c3ccccc3c3ccccc3n12`, the MIC in series [2] and in series [3] was greater than 319 µM in each case.

As for `Cc1nc2c3ccccc3c3ccccc3n2c1C(=O)NCc1cn(-c2cccc(C(F)(F)F)c2)nn1`, the results for the MIC in series [2] and in series [3] were 184 µM (≈ 92 µg/mL) and 89.5 µM (≈ 44.8 µg/mL), respectively. Further, in series [4], the 50% cytotoxic concentration (CC50) was determined as 82.3 µM.

Take `Cc1nc2c3ccccc3c3ccccc3n2c1C(=O)NCc1cn(-c2ccc([N+](=O)[O-])cc2Br)nn1`: the MIC in series [2] and in series [3] was 180 µM (≈ 100 µg/mL) each time.

In the case of `O=C(Cc1ccccc1)Nc1nc2ccccc2c2ccccc12`, the MIC was determined as 294 µM (≈ 91.8 µg/mL) in series [2] and 267 µM (≈ 83.5 µg/mL) in series [3]. Moreover, the CC50 in series [4] was greater than 50 µM.

For the compound `O=C(Nc1nc2ccccc2c2ccccc12)c1ccccc1I`, the minimum inhibitory concentration (MIC) in series [2] and in series [3] was greater than 236 µM in each case.

For `O=C(Cc1ccc(Br)cc1)Nc1nc2ccccc2c2ccccc12`, the minimal inhibitory concentration (MIC) in series [2] and in series [3] was greater than 256 µM throughout. Further, in series [4], the 50% cytotoxic concentration (CC50) was greater than 50 µM.

Consider `Cc1ccc(-n2cc(CNC(=O)c3c(C)nc4c5ccccc5c5ccccc5n34)nn2)cc1C`, for which the MIC in series [2] is 41.5 µM (≈ 19.1 µg/mL); in series [3] it was 78.8 µM (≈ 36.3 µg/mL).

As to `O=C(Nc1nc2ccccc2c2ccccc12)c1cccc(Cl)c1`, the MIC in series [2] and in series [3] was greater than 300 µM each time.

As for `Cc1nc2c3ccccc3c3ccccc3n2c1C(=O)NCc1cn(-c2ccc(C(F)(F)F)cc2)nn1`, the minimal inhibitory concentration (MIC) in series [2] was greater than 200 µM; in series [3] it was 93 µM (≈ 46.5 µg/mL). Besides, the CC50 in series [4] amounted to 84.4 µM.

With `O=C(/C=C/c1ccccc1)Nc1nc2ccccc2c2ccccc12`, the MIC in series [2] and in series [3] was greater than 308 µM each time.

Turning to `N#Cc1ccc(Cn2cc(CNC(=O)c3cn4ccccc4n3)nn2)cc1`, in series [5], the MIC was found to be 1560 µM (≈ 558 µg/mL).

As to `O=C(CCCc1c[nH]c2ccccc12)Nc1nc2ccccc2c2ccccc12`, the values for the MIC in series [2] and in series [3] were 70.6 µM (≈ 26.8 µg/mL) and 218 µM (≈ 82.8 µg/mL), respectively. Also, the CC50 in series [4] worked out at 30 µM.

On to `O=C(Nc1nc2ccccc2c2ccccc12)c1cnccn1`, for which the MIC in series [2] and in series [3] was greater than 333 µM throughout. The CC50 in series [4] was 53 µM.

For the compound `O=C(Cc1c[nH]c2ccccc12)Nc1nc2ccccc2c2ccccc12`, the MIC worked out at 125 µM (≈ 44.1 µg/mL) in series [2] and 69 µM (≈ 24.2 µg/mL) in series [3]. The CC50 in series [4] worked out at 32.1 µM.

Turning to `Nc1ccc(C(=O)Nc2nc3ccccc3c3ccccc23)cc1`, the MIC in series [2] turned out to be 78.3 µM (≈ 24.5 µg/mL); in series [3], 85.8 µM (≈ 26.9 µg/mL). For the same compound, the CC50 in series [4] worked out at 32.1 µM.

In the case of `Cc1ccc2nc(C)c(C(=O)NCCCC3CCCCC3)n2c1`, the MIC in series [6] was 0.1 µM (≈ 0.0313 µg/mL).

Turning to `Cc1cc(C)cc(-n2cc(CNC(=O)c3c(C)nc4c5ccccc5c5ccccc5n34)nn2)c1`, the MIC is greater than 217 µM in series [2] and 208 µM (≈ 95.9 µg/mL) in series [3]. In addition, the CC50 in series [4] was determined as 90.7 µM.

Consider `C#CCCC(=O)Nc1nc2ccccc2c2ccccc12`, for which the MIC in series [2] and in series [3] was greater than 365 µM in each case. Besides, the CC50 in series [4] amounted to 22.6 µM.

On to `Nc1cccc(C(=O)Nc2nc3ccccc3c3ccccc23)c1`, for which the MIC amounted to 150 µM (≈ 46.9 µg/mL) in series [2] and 151 µM (≈ 47.2 µg/mL) in series [3]. Also, in series [4], the CC50 amounted to 56.9 µM.

With `COc1nc2ccc(Br)cc2cc1[C@@H](c1ccccc1)[C@@](O)(CCN(C)C)c1cccc2ccccc12` [BEDAQUILINE], the MIC in series [2] was 0.054 µM (≈ 0.03 µg/mL); in series [3], 0.216 µM (≈ 0.12 µg/mL).

As for `CO[C@H]1/C=C/O[C@@]2(C)Oc3c(C)c(O)c4c(O)c(c(/C=N/N5CCN(C)CC5)c(O)c4c3C2=O)NC(=O)/C(C)=C\C=C\[C@H](C)[C@H](O)[C@@H](C)[C@@H](O)[C@@H](C)[C@H](OC(C)=O)[C@@H]1C` [RIFAMPIN], the MIC in series [2] worked out at 0.073 µM (≈ 0.0601 µg/mL); in series [3], 0.145 µM (≈ 0.119 µg/mL).

Take `CCc1ccc(-n2cc(CNC(=O)c3c(C)nc4c5ccccc5c5ccccc5n34)nn2)cc1`: the MIC in series [2] and in series [3] was greater than 217 µM in each case.

For the compound `Nc1nc2ccccc2c2ccccc12`, the figures for the MIC in series [2] and in series [3] were 61.3 µM (≈ 11.9 µg/mL) and 62.1 µM (≈ 12.1 µg/mL), respectively. The CC50 in series [4] was 30.5 µM.

In series [7], `O=C(Nc1ccc(Cl)cn1)c1cccc(C(F)(F)F)c1` came in with an MIC of 109 µM (≈ 32.7 µg/mL).

As for `CCCCCCCC(=O)Nc1nc2ccccc2c2ccccc12`, the figures for the MIC in series [2] and in series [3] were greater than 312 µM and 300 µM (≈ 96.2 µg/mL), respectively. Further, in series [4], the CC50 is greater than 50 µM.

For the compound `CCCCCC(=O)Nc1nc2ccccc2c2ccccc12`, the MIC in series [2] is greater than 342 µM; in series [3], 79.8 µM (≈ 23.3 µg/mL). The CC50 in series [4] is 79.5 µM.

Take `NNC(=O)c1ccncc1` [ISONIAZID]: the MIC in series [2] amounted to 2.62 µM (≈ 0.36 µg/mL); in series [3], 560 µM (≈ 76.8 µg/mL).

As for `Cc1nc2c3ccccc3c3ccccc3n2c1C(=O)NCc1cn(-c2cccc([N+](=O)[O-])c2)nn1`, the results for the MIC in series [2] and in series [3] were 84.3 µM (≈ 40.2 µg/mL) and 87.4 µM (≈ 41.7 µg/mL), respectively. Also, the CC50 in series [4] was 71.9 µM.

For the compound `COc1ccc(-n2cc(CNC(=O)c3c(C)nc4c5ccccc5c5ccccc5n34)nn2)c([N+](=O)[O-])c1`, the MIC in series [2] was 94 µM (≈ 47.7 µg/mL); in series [3], 106 µM (≈ 53.6 µg/mL).

In general, MIC refers to the least concentration at which growth counts as inhibited. The term CC50 denotes the concentration at which the toxic effect on the cells reaches its halfway point.
